Results as given in ChEMBL document CHEMBL1126564, “Synthesis and antimicrobial evaluation of a series of 7-[3-amino (or aminomethyl)-4-aryl (or cyclopropyl)-1-pyrrolidinyl]-4-quinolone- and -1,8-naphthyridone-3-carboxylic acids” (1993).
≈ marks a conversion by molar mass, not a printed value.

How the values were obtained:
Format in all cases: functional
[1] = tested on: Escherichia coli; experiment: Minimum inhibitory concentration against Escherichia coli Vogel; details: Escherichia coli; read-out: MIC
Summary of the method: (§1)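 Standard microdilution method against a panel of five Gram-negative and five Gram-positive bacterial strains. The MIC (µg/mL) was recorded for each strain.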

[2] = tested on: Enterococcus faecalis; experiment: Minimum inhibitory concentration against […] MGH-2; details: Enterococcus faecalis; read-out: MIC; summary of the method: as §1
[3] = tested on: Enterobacter cloacae; experiment: Minimum inhibitory concentration against […] MA-2646; details: Enterobacter cloacae; read-out: MIC; summary of the method: as §1
[4] = tested on: Klebsiella pneumoniae; experiment: Minimum inhibitory concentration against Klebsiella pneumoniae MGH-2; details: Klebsiella pneumoniae; read-out: MIC; summary of the method: as §1
[5] = tested on: Pseudomonas aeruginosa; experiment: Minimum inhibitory concentration against Pseudomonas aeruginosa UI-18; details: Pseudomonas aeruginosa; read-out: MIC; summary of the method: as §1
[6] = tested on: Providencia rettgeri; experiment: Minimum inhibitory concentration against Providencia rettgeri M-1771; details: Providencia rettgeri; read-out: MIC; summary of the method: as §1
[7] = tested on: Streptococcus pneumoniae; experiment: Minimum inhibitory concentration against Streptococcus pneumoniae SV-1; details: Streptococcus pneumoniae; read-out: MIC; summary of the method: as §1
[8] = tested on: Staphylococcus aureus; experiment: Minimum inhibitory concentration against Staphylococcus aureus H-228; details: Staphylococcus aureus; read-out: MIC; summary of the method: as §1
[9] = tested on: Streptococcus pyogenes; experiment: Minimum inhibitory concentration against Streptococcus pyogenes C-203; details: Streptococcus pyogenes; read-out: MIC; summary of the method: as §1
[10] = tested on: Staphylococcus aureus; experiment: Minimum inhibitory concentration against Staphylococcus aureus UC-76; details: Staphylococcus aureus; read-out: MIC; summary of the method: as §1

| Compound | MIC [1] [µg/mL] | MIC [2] [µg/mL] | MIC [3] [µg/mL] | MIC [4] [µg/mL] | MIC [5] [µg/mL] | MIC [6] [µg/mL] | MIC [7] [µg/mL] | MIC [8] [µg/mL] | MIC [9] [µg/mL] | MIC [10] [µg/mL] |
| --- | --- | --- | --- | --- | --- | --- | --- | --- | --- | --- |
| CN(C)c1ccc(C2CN(c3c(F)cc4c(=O)c(C(=O)O)cn(C5CC5)c4c3F)CC2N)cc1 (stereo not given) | 0.2 (≈ 0.427 µM) | 0.1 (≈ 0.213 µM) | 0.2 (≈ 0.427 µM) | 0.2 (≈ 0.427 µM) | 3.1 (≈ 6.62 µM) | 0.4 (≈ 0.854 µM) | 0.1 (≈ 0.213 µM) | 0.025 (≈ 0.0534 µM) | 0.1 (≈ 0.213 µM) | 0.013 (≈ 0.0277 µM) |
| NCC1CN(c2c(F)c(N)c3c(=O)c(C(=O)O)cn(C4CC4)c3c2F)CC1c1ccccc1 (trans isomer) | 0.025 (≈ 0.055 µM) | 0.013 (≈ 0.0286 µM) | 0.05 (≈ 0.11 µM) | 0.05 (≈ 0.11 µM) | 0.8 (≈ 1.76 µM) | 0.1 (≈ 0.22 µM) | 0.003 (≈ 0.0066 µM) | 0.006 (≈ 0.0132 µM) | 0.006 (≈ 0.0132 µM) | 0.003 (≈ 0.0066 µM) |
| NCc1cccc(C2CN(c3nc4c(cc3F)c(=O)c(C(=O)O)cn4C3CC3)CC2CN)c1 (trans isomer) | 3.1 (≈ 6.87 µM) | 1.6 (≈ 3.54 µM) | 3.1 (≈ 6.87 µM) | 3.1 (≈ 6.87 µM) | 12.5 (≈ 27.7 µM) | 6.3 (≈ 14 µM) | 0.8 (≈ 1.77 µM) | 3.1 (≈ 6.87 µM) | 0.2 (≈ 0.443 µM) | 0.8 (≈ 1.77 µM) |
| NCC1CN(c2c(F)c(N)c3c(=O)c(C(=O)O)cn(C4CC4)c3c2F)CC1c1ccc(N)cc1 (trans isomer) | 0.1 (≈ 0.213 µM) | 0.025 (≈ 0.0532 µM) | 0.1 (≈ 0.213 µM) | 0.2 (≈ 0.426 µM) | 0.8 (≈ 1.7 µM) | 0.2 (≈ 0.426 µM) | 0.013 (≈ 0.0277 µM) | 0.025 (≈ 0.0532 µM) | 0.025 (≈ 0.0532 µM) | 0.006 (≈ 0.0128 µM) |
| Nc1c(F)c(N2CC(N)C(c3ccc(O)cc3)C2)c(F)c2c1c(=O)c(C(=O)O)cn2C1CC1 (trans isomer) | 0.05 (≈ 0.11 µM) | 0.05 (≈ 0.11 µM) | 0.05 (≈ 0.11 µM) | 0.05 (≈ 0.11 µM) | 0.8 (≈ 1.75 µM) | 0.1 (≈ 0.219 µM) | 0.05 (≈ 0.11 µM) | 0.05 (≈ 0.11 µM) | 0.1 (≈ 0.219 µM) | 0.013 (≈ 0.0285 µM) |
| CC(C)c1ccc(C2CN(c3nc4c(cc3F)c(=O)c(C(=O)O)cn4C3CC3)CC2N)cc1 (trans isomer) | 0.4 (≈ 0.888 µM) | 0.4 (≈ 0.888 µM) | 0.8 (≈ 1.78 µM) | 0.8 (≈ 1.78 µM) | 6.3 (≈ 14 µM) | 1.6 (≈ 3.55 µM) | 0.4 (≈ 0.888 µM) | 0.2 (≈ 0.444 µM) | 0.4 (≈ 0.888 µM) | 0.1 (≈ 0.222 µM) |
| Nc1c(F)c(N2CC(N)C(c3ccccc3)C2)c(F)c2c1c(=O)c(C(=O)O)cn2C1CC1 (stereo not given) | 0.025 (≈ 0.0568 µM) | 0.05 (≈ 0.114 µM) | 0.025 (≈ 0.0568 µM) | 0.05 (≈ 0.114 µM) | 0.8 (≈ 1.82 µM) | 0.1 (≈ 0.227 µM) | 0.05 (≈ 0.114 µM) | 0.013 (≈ 0.0295 µM) | 0.1 (≈ 0.227 µM) | 0.006 (≈ 0.0136 µM) |

The remaining lines, values ahead:

| MIC [1] [µg/mL] | MIC [2] [µg/mL] | MIC [3] [µg/mL] | MIC [4] [µg/mL] | MIC [5] [µg/mL] | MIC [6] [µg/mL] | MIC [7] [µg/mL] | MIC [8] [µg/mL] | MIC [9] [µg/mL] | MIC [10] [µg/mL] | Compound |
| --- | --- | --- | --- | --- | --- | --- | --- | --- | --- | --- |
| 0.05 (≈ 0.116 µM) | 0.013 (≈ 0.0303 µM) | 0.05 (≈ 0.116 µM) | 0.1 (≈ 0.233 µM) | 0.4 (≈ 0.931 µM) | 0.1 (≈ 0.233 µM) | 0.006 (≈ 0.014 µM) | 0.025 (≈ 0.0582 µM) | 0.013 (≈ 0.0303 µM) | 0.003 (≈ 0.00699 µM) | NCC1CN(c2c(F)cc3c(=O)c(C(=O)O)cn(C4CC4)c3c2F)CC1c1ccco1 (stereo not given) |
| 0.2 (≈ 0.443 µM) | 0.2 (≈ 0.443 µM) | 0.2 (≈ 0.443 µM) | 0.4 (≈ 0.886 µM) | 3.1 (≈ 6.87 µM) | 0.4 (≈ 0.886 µM) | 0.2 (≈ 0.443 µM) | 0.05 (≈ 0.111 µM) | 0.2 (≈ 0.443 µM) | 0.025 (≈ 0.0554 µM) | CN(C)c1ccc(C2CN(c3nc4c(cc3F)c(=O)c(C(=O)O)cn4C3CC3)CC2N)cc1 (trans isomer) |
| 0.2 (≈ 0.457 µM) | 0.1 (≈ 0.229 µM) | 0.2 (≈ 0.457 µM) | 0.4 (≈ 0.914 µM) | 1.6 (≈ 3.66 µM) | 0.8 (≈ 1.83 µM) | 0.05 (≈ 0.114 µM) | 0.2 (≈ 0.457 µM) | 0.05 (≈ 0.114 µM) | 0.025 (≈ 0.0571 µM) | NCC1CN(c2nc3c(cc2F)c(=O)c(C(=O)O)cn3C2CC2)CC1c1ccc(N)cc1 (cis isomer) |
| 0.1 (≈ 0.228 µM) | 0.2 (≈ 0.456 µM) | 0.1 (≈ 0.228 µM) | 0.2 (≈ 0.456 µM) | 1.6 (≈ 3.65 µM) | 0.4 (≈ 0.912 µM) | 0.1 (≈ 0.228 µM) | 0.1 (≈ 0.228 µM) | 0.1 (≈ 0.228 µM) | 0.05 (≈ 0.114 µM) | COc1ccc(C2CN(c3nc4c(cc3F)c(=O)c(C(=O)O)cn4C3CC3)CC2N)cc1 (trans isomer) |
| 0.1 (≈ 0.22 µM) | 0.1 (≈ 0.22 µM) | 0.1 (≈ 0.22 µM) | 0.2 (≈ 0.439 µM) | 1.6 (≈ 3.51 µM) | 0.4 (≈ 0.878 µM) | 0.05 (≈ 0.11 µM) | 0.025 (≈ 0.0549 µM) | 0.05 (≈ 0.11 µM) | 0.013 (≈ 0.0285 µM) | COc1ccc(C2CN(c3c(F)cc4c(=O)c(C(=O)O)cn(C5CC5)c4c3F)CC2N)cc1 (trans isomer) |
| 0.05 (≈ 0.135 µM) | 0.1 (≈ 0.269 µM) | 0.1 (≈ 0.269 µM) | 0.05 (≈ 0.135 µM) | 0.8 (≈ 2.15 µM) | 0.1 (≈ 0.269 µM) | 0.1 (≈ 0.269 µM) | 0.1 (≈ 0.269 µM) | 0.1 (≈ 0.269 µM) | ≤ 0.025 | NC1CN(c2cc3c(cc2F)c(=O)c(C(=O)O)cn3C2CC2)CC1C1CC1 (stereo not given) |
